In data set [1] the test system is Blood. Put plainly: Anticoagulant activity in human blood assessed as increase in activated partial thromboplastin time at 300 uM incubated for 1 min by aPTT reagent based assay relative to control. Format: functional. An outline of the steps: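 Compounds were tested at 300 µM, and the increase was expressed relative to DMSO. The doubling concentration (EC2×) is the concentration prolonging aPTT twofold. At least triplicate, mean ± SD.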

For data set [2], the target named is Urokinase-type plasminogen activator (Homo sapiens, UniProt P00749). Put plainly: Inhibition of human uPA using Tos-Gly-Pro-Arg-AMC as fluorogenic substrate measured at 1 min interval for 1 hr by fluorometric assay.
The subject of data set [3] is Plasma. Put plainly: Anticoagulant activity in human platelet-rich plasma assessed as reduction in TF-induced thrombin generation by measuring Tmax of clotting time at 100 uM preincubated for 15 mins followed by TF addition by Z-Gly-Gly-Arg-AMC substrate based calibrated automated thrombography (reference value: 8.1 +/- 0.6 min). Type of data set: functional, cell-free. An outline of the steps:
(§1)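 Tissue-factor-triggered homogeneous thrombin generation followed by fluorogenic substrate cleavage. Read-outs: clotting time (T1/2), peak amplitude (Amax, AU/L), time to peak (Tmax) and ETP (AU·min/L). DMSO and buffer served as controls. n = 3, mean ± SD.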

Data set [4] relates to Plasma. Put plainly: Anticoagulant activity in human platelet-rich plasma assessed as reduction in TF-induced thrombin generation by measuring amplitude of thrombin peak at 100 uM preincubated for 15 mins followed by TF addition by Z-Gly-Gly-Arg-AMC substrate based calibrated automated thrombography (reference value: 63 +/- 3.7 AU/L). Type of data set: functional. The conditions noted are these: 0.25 h. An outline of the steps:
as §1

Data set [5] deals with Blood. Put plainly: Effect on blood coagulation in human blood assessed as increase in prothrombin time at 300 uM incubated for 3 mins followed by CaCl2 addition by PT reagent based assay relative to control. The conditions noted are these: 0.05 h. Format: ADME, tissue-based. In outline: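 Clotting was started with PT reagent already containing CaCl2, prewarmed to 37 °C, and clotting time was recorded. Increase is given relative to DMSO; at least triplicate, mean ± SD.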

Data set [6] has as its target T1, Coagulation factor XII (Homo sapiens) (UniProt P00748).
T1 sequence (whole entry): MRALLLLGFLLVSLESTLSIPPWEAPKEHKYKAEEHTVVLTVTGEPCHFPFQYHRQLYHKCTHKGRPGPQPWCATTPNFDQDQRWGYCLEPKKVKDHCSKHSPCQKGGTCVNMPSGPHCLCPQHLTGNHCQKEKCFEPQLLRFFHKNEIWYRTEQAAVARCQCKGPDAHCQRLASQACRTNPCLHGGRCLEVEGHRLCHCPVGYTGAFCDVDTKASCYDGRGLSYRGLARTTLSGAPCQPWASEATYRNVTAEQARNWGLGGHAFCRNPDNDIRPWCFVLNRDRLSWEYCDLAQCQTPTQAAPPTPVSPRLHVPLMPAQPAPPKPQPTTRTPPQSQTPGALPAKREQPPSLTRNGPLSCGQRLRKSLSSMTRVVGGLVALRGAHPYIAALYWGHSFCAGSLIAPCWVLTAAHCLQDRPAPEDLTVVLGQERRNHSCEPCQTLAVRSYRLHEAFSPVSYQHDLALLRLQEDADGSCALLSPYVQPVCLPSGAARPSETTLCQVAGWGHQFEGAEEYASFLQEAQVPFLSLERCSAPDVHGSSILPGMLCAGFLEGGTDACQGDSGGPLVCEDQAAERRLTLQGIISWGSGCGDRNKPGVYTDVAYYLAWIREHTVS
Put plainly: Inhibition of human coagulation factor XIIA in presence of Boc-Gln-Gly-Arg-AMC as fluorogenic substrate at 1 uM measured at 1 min interval for 1 hr by fluorometric assay relative to control. An outline of the steps: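 Screening of crude microscale amide-coupling products. Conversion was measured by 1H NMR and product content normalised to 76 µmol/L in DMSO, then tested at 1 µM and 100 nM in the fluorogenic FXIIa or thrombin assay. A 0-conversion reaction served as blank. Percent inhibition is from triplicates.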

Data set [7] in a line: Inhibition of porcine trypsin using Z-Gly-Gly-Arg-AMC as fluorogenic substrate measured at 1 min interval for 1 hr by fluorometric assay. Further details: species or system Sus scrofa.
The next data set deals with Plasminogen (Homo sapiens, UniProt P00747). Put plainly: Inhibition of human plasmin using Mes-dArg-Phe-Arg-AMC as fluorogenic substrate measured at 1 min interval for 1 hr by fluorometric assay.
Plasminogen, sequence (P00747 97-580 limits assumed): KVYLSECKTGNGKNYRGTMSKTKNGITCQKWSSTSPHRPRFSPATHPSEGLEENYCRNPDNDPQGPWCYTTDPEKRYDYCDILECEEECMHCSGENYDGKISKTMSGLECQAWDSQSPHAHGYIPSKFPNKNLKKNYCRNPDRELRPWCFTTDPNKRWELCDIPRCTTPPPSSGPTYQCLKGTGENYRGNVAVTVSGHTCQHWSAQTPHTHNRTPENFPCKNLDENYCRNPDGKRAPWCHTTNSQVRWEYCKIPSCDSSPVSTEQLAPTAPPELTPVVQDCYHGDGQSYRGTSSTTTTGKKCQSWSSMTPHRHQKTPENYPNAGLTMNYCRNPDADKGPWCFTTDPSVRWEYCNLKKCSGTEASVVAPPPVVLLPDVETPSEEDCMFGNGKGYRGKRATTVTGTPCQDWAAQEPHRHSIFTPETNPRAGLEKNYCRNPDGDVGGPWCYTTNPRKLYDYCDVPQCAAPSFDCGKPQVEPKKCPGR
Plasminogen, sequence (P00747 581-810 limits assumed): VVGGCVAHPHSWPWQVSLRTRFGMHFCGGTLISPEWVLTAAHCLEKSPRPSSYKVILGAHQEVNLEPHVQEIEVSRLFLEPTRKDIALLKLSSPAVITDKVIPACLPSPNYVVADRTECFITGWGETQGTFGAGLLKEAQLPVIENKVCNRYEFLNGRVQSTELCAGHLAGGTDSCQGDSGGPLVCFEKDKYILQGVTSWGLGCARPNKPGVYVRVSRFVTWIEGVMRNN
Data set [8] has as its system Plasma. Put plainly: Anticoagulant activity in human platelet-rich plasma assessed as reduction in TF-induced thrombin generation by measuring half life of clotting time at 100 uM preincubated for 15 mins followed by TF addition by Z-Gly-Gly-Arg-AMC substrate based calibrated automated thrombography (Rvb= 3 +/- 0.5 min). Format: functional, cell-free. In outline: as §1

Data set [9] deals with Plasma. Put plainly: Anticoagulant activity in human platelet-rich plasma assessed as reduction in TF-induced thrombin generation by measuring endogenous thrombin potential at 100 uM preincubated for 15 mins followed by TF addition by Z-Gly-Gly-Arg-AMC substrate based calibrated automated thrombography (reference value: 1203 +/- 44 AU.min/L). Type of data set: functional. Conditions: 0.25 h. An outline of the steps: as §1

The next data set has as its target Coagulation factor XI (Homo sapiens, UniProt P03951). Put plainly: Inhibition of human coagulation factor XIA using Mes-dArg-Pro-Arg-AMC as fluorogenic substrate measured at 1 min interval for 1 hr by fluorometric assay.
The target of data set [10] is T2, Fatty-acid amide hydrolase 1 (Rattus norvegicus, UniProt P97612).
T2 sequence (P97612 whole entry): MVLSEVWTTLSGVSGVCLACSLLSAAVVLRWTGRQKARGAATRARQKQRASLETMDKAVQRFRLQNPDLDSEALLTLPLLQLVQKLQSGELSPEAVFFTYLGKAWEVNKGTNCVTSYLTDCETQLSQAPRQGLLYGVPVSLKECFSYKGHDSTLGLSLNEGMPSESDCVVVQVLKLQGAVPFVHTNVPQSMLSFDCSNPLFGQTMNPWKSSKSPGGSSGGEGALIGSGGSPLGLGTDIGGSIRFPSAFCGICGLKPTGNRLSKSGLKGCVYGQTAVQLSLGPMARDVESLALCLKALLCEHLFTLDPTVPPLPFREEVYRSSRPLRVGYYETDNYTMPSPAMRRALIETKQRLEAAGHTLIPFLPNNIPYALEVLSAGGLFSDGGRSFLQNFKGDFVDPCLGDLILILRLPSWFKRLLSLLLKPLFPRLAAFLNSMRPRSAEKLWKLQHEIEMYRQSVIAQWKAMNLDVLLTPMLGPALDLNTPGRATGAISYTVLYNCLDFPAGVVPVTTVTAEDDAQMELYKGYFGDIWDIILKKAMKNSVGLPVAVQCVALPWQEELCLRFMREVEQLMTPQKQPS
Put plainly: Inhibition of FAAH in rat brain membrane using N-(2-hydroxyethyl)-4-pyren-1-ylbutanamide as substrate measured after 60 mins by reverse-phase HPLC-based fluorescence assay. Format: cell membranes.

For a further data set, the target named is Prothrombin (Homo sapiens, UniProt P00734). Put plainly: Inhibition of human coagulation factor alpha-thrombin using Boc-Val-Pro-Arg-AMC as fluorogenic substrate measured at 1 min interval for 1 hr by fluorometric assay.
Another data set addresses T3, Coagulation factor XII (Homo sapiens, UniProt P00748).
T3 sequence (P00748 whole entry): T1 sequence (whole entry)
Put plainly: Inhibition of human coagulation factor XIIA using Boc-Gln-Gly-Arg-AMC as fluorogenic substrate measured at 1 min interval for 1 hr by fluorometric assay.

Coagulation factor XI, sequence (P03951 19-387 limits assumed): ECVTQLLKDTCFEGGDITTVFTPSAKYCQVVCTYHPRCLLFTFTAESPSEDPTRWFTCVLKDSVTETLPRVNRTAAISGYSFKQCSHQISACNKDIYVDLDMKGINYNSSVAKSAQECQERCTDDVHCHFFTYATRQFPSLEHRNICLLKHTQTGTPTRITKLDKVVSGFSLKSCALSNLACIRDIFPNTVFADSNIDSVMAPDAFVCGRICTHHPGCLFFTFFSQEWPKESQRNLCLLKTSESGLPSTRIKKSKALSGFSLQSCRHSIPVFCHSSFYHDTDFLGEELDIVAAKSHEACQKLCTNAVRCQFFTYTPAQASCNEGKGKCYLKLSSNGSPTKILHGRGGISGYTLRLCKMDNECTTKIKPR
Coagulation factor XI, sequence (P03951 388-625 limits assumed): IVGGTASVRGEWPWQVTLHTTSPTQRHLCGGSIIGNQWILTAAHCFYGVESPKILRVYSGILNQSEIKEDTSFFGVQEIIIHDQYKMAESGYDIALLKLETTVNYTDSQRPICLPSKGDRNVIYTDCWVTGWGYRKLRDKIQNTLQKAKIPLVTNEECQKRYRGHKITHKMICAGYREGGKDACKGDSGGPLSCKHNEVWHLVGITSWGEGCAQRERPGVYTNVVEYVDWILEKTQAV

The IC50 is the concentration needed to halve the response being measured. Low values mean higher potency, high ones lower potency. In general, inhibition refers to the drop in the measured response relative to a control, in per cent. In the case of `Nc1nc(-c2ccccn2)nn1C(=O)c1cccc2ccccc12`, the Activity in the data set with Blood [1] turned out to be 176%; in the data set on Plasma [4], 53.3 AU/L; in the data set with Blood [5], 14%; in the data set with Plasma [9], 738 AU.min/L. In addition, the IC50 in data set [2] was above 5 µM; in [7], above 5 µM; at Plasminogen, above 5 µM; against Coagulation factor XI it was above 5 µM; in data set [10], above 5 µM; on Prothrombin, 0.375 µM. This molecule had a concentration for half-maximal inhibition (IC50) on Coagulation factor XII of 0.029 µM. Also, the Tmax with Plasma [3] was determined as 7 min. For the same molecule, in [6], the inhibition was 98%. In addition, the T1/2 with Plasma [8] was 2.7 min.

Consider `Nc1nc(-c2ccccn2)nn1C(=O)c1ccc2ccccc2c1`, for which the Activity came out at 212% in the data set on Blood [1], 175.5 AU/L with Plasma [4], 575% in the data set with Blood [5] and 2160 AU.min/L with Plasma [9]. For the same molecule, the IC50 in data set [2] was 6.76 µM; in data set [7], above 5 µM; on Plasminogen it was above 5 µM; on Coagulation factor XI, above 5 µM; in data set [10], above 5 µM; against Prothrombin, 0.027 µM. Inhibition on Coagulation factor XII was half-maximal at 0.138 µM (IC50). The Tmax with Plasma [3] turned out to be 8 min. Moreover, in [6], the inhibition worked out at 77%. In addition, the T1/2 in the data set with Plasma [8] turned out to be 2.3 min.

Source of the values: ChEMBL document CHEMBL4673255, “Acylated 1H-1,2,4-Triazol-5-amines Targeting Human Coagulation Factor XIIa and Thrombin: Conventional and Microscale Synthesis, Anticoagulant Properties, and Mechanism of Action” (J Med Chem, 2020).
